Screening data deposited in PubChem BioAssay by several laboratories.
This is a sample that favours compounds with a hit; in the whole collection about 2% have one here.
Dynein cargo inh: dynein cargo transport inhibition; 3617.4 mouse cells, GR-EGFP nuclear translocation imaging; test concentration mostly 20 µM; stimulated with dexamethasone, 1 µM; stronger effect = lower value; z-score, hits read low; 220,000 compounds, 0.47% hits;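 active = plate z-score of nuclear minus cytoplasmic receptor signal below a set negative limit, without overly bright fluorescence or cell loss, cut at about -3.5 in these data, passing the limit was not always enough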;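 note: z-score of nuclear minus cytoplasmic ring GR-EGFP intensity difference per well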
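medium = tetracycline-free induction medium containing charcoal-stripped FBS | probe or stimulus = dexamethasone, 1.0 µM final | timing = 48 h induction, then 1 h compound, then 30 min agonist, 37 °C | detection = automated 10x imaging of fixed Hoechst-stained cells | read-out basis = nuclear versus cytoplasmic GR-EGFP signal, averaged per well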
Insulin prom inh: TRM-6 insulin promoter activity inhibition. 130,000 compounds, 0.9% hits. TRM-6 cells, insulin promoter-eGFP reporter, imaging; reporter expression induced with tamoxifen. AID 1273. inhibition, % at 2 µM;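 active = inhibition above the mean plus 3 SD, with well images judged a real hit on visual review, cut at about 60% in these data, passing the limit was not always enough; inconclusive = inhibition over the cutoff but images rejected on review; inactive = inhibition not above the cutoff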
Insulin prom up: MIN6 insulin promoter up-regulation | MIN6 insulin promoter-GFP reporter, high-content imaging; stronger effect = higher value | z-score at 5 µM | 190,000 compounds, 0.3% hits;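 active = z-score above 3 at 5 µM with at least 500 cells counted in the well; inconclusive = wells under 500 cells, flagged as cytotoxic or low count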
Autophagy mod: modulators of autophagy | calls only at 10 µM (by protocol) | 190,000 compounds, 0.98% hits | MEF GFP-LC3 puncta imaging; test concentration mostly 10 µM;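 active = percentage of spot-positive cells more than 3 SD above its plate mean, without a fluorescence outlier flag or 80% toxicity; inconclusive = no clear call, values can overlap the other calls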
Large screens that a line does not name were inactive.

COc1cc(C2c3c(oc4ccccc4c3=O)C(=O)N2Cc2ccco2)ccc1O (stereo not drawn)	none
O=S(=O)(NCc1ccc(Cl)cc1)c1cnc[nH]1	Autophagy mod active
Cc1occc1C(=O)N/N=C/C1=C(N2CCOCC2)C(=C\c2ccc(Cl)cc2Cl)/CC1	Autophagy mod active
Cc1cc(C)[n+](-c2ccc(Oc3ccccc3)c(S(=O)(=O)[O-])c2)[nH]1	none (no result: Insulin prom inh, Autophagy mod)
O=C(N/N=C\c1cn(-c2ccccc2)nc1-c1ccccc1)c1ccc(Br)o1	Insulin prom up 3.24
OC(COc1ccc(CNCCc2ccccc2F)cc1)CN1CCCCC1 (stereo not drawn)	none (no result: Insulin prom inh)
CC(C(=O)O)n1cc(Cl)cn1 (stereo not drawn)	none
Cc1cccc(NC(=O)N2CCCC2C(=O)Nc2ccccc2)c1 (stereo not drawn)	none (no result: Insulin prom inh)
Cc1cc(C(=O)NNS(=O)(=O)c2ccc(C(C)(C)C)cc2)nn1C(C)(C)C	none (no result: Insulin prom inh, Autophagy mod)
O=C(O)c1cccc2c1C(=O)c1ccccc1C2=O	Autophagy mod active (no result: Insulin prom inh)
CCOc1cc(C)c(C(C)C)cc1S(=O)(=O)n1ccc(C)n1	Insulin prom inh 82
CSc1ccccc1NC(=O)c1ccccc1C	none (no result: Insulin prom inh)
O=c1[nH]c(-c2ccccc2Cl)nc2c1sc(=S)n2-c1ccccc1	none (no result: Insulin prom inh)
CC(C)CC(NC(N)=O)C(=O)OCC(=O)N(Cc1ccccc1)Cc1ccccc1 (stereo not drawn)	none (no result: Insulin prom inh)
COc1ccc(N2CCN(C(c3ccc4ncccc4c3)c3nnnn3C(C)C)CC2)cc1 (stereo not drawn)	none (no result: Insulin prom inh, Autophagy mod)
COc1ccc(-c2nc3ccccc3s2)cc1O	Insulin prom inh 86
CN(C(=O)Nc1ccc(C(C)(C)C)cc1)C1CCCCC1	none (no result: Insulin prom inh, Autophagy mod)
CCCN1Cc2cccc(C(=O)NCc3cccs3)c2C1=O	none
COc1ccccc1C(=O)CSc1ccccn1	Autophagy mod active
CCOC(=O)C1CCCN(C(=O)COc2ccc(S(=O)(=O)N(CC)c3ccccc3)cc2)C1 (stereo not drawn)	none
COc1ccc(C(=O)Nc2nnc(-c3cccs3)s2)cc1	Autophagy mod active
C/C(=N\NC(=S)NC1CCCCC1)c1cccc(Br)c1	none (no result: Insulin prom inh)
O=C1/C(=C/c2ccccc2)Nc2ccccc21	none
S=C1SCN(Cc2cccnc2)CN1Cc1cccnc1	none (no result: Insulin prom inh, Autophagy mod)
Cc1sc2nc(CN3CCCC3)nc(N3CCN(C(=O)c4ccco4)CC3)c2c1C	Autophagy mod active (no result: Insulin prom inh)
COc1ccc(-n2c(N3CCN(C)CC3)nc3sc4c(c3c2=O)CCCCC4)cc1	Autophagy mod active (no result: Insulin prom inh, Insulin prom up)
O=C(Nc1nnc(-c2ccccc2)o1)Nc1ccccc1Cl	Insulin prom up 3.8
COC(=O)c1sc2nc(C)cc(-c3ccccc3)c2c1N	none (no result: Insulin prom inh, Insulin prom up)
Cc1ccc2cc3c(nc2c1)OCC3	none (no result: Insulin prom inh, Autophagy mod)
COc1ccc(N2CCN(CCCNC(=O)CN3CCN(Cc4ccccc4C)C3=O)CC2)cc1	Autophagy mod active (no result: Insulin prom inh)
Cc1cc(F)ccc1NCc1ccc([N+](=O)[O-])cc1	none
CC(=O)c1ccc(OCCOc2ccc(C#N)cc2)cc1	none (no result: Insulin prom inh, Autophagy mod)
CCOC(=O)COn1c(=O)c[n+]([O-])c2ccccc21	Insulin prom inh 100
CCOC(=O)C1=C(C)N(C)C(=O)NC1c1cc2c(cc1[N+](=O)[O-])OCO2 (stereo not drawn)	none
C=CCN1C(=O)S/C(=C\c2ccc(N3CCOCC3)cc2C)C1=O	Autophagy mod active
Cc1nc2cc(N3CCCCC3)c(NC(=O)c3ccncc3)cc2c(=O)n1Cc1ccc(Cl)cc1	Autophagy mod active (no result: Insulin prom inh, Insulin prom up)
CN(C)c1c2ccccc2nc2c(F)c(F)c(F)c(F)c12	none (no result: Insulin prom up)
COc1ccc(OC)c2c1C(=O)C(Cl)=C(Cl)C2=O	Dynein cargo inh -5.4 (no result: Insulin prom inh, Autophagy mod)
c1ccc(-c2cn3nc(-c4ccccc4)cnc3n2)cc1	Autophagy mod active (no result: Insulin prom inh)
Cc1ccc(Nc2c(-c3ccc(N4CCOCC4)cc3)nc3ncccn23)c(C)c1	Insulin prom inh 76
O=C(Cn1cnc2c(oc3ccccc32)c1=O)NCc1ccccc1	none (no result: Insulin prom inh)
Cc1cc(C(=O)NCC2COc3ccccc3O2)c2ccccc2n1 (stereo not drawn)	Insulin prom inh 83 (no result: Insulin prom up)
CCc1ccc(/C(C)=N\Nc2ccc([N+](=O)[O-])cc2)cc1	Autophagy mod active
C/C(=N\NC(=O)c1cc(C(C)(C)C)[nH]n1)C12CC3CC(CC(C3)C1)C2	Autophagy mod active (no result: Insulin prom inh, Insulin prom up)
Cc1ccc(S(=O)(=O)/C(=C\N(C)C)c2cnc(Cl)s2)cc1	none (no result: Insulin prom inh)
CCOc1ccc(C)cc1S(=O)(=O)n1ccc(C)n1	none
